For experiment [1], the target named is T1, Complement factor D (Homo sapiens, UniProt P00746). Kind of experiment: Competitive inhibition of human complement factor D preincubated for 1 hr followed by addition of Z-Lys-thiobenzyl ester as substrate measured over 50 mins at 1 min interval. Summed up:
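Enzyme was factor D purified from normal human serum. Substrate Z-Lys-thiobenzyl ester (Z-Lys-Sbzl), read by absorbance. IC50 is the average of at least two independent triplicate experiments.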

The target of experiment [2] is T1, Complement factor D. Description: Binding affinity to recombinant human C-terminal 6His-tagged/biotinylated complement factor D (26 to 253 residues) expressed in Sf9 insect cells by biolayer interferometry method. The essentials: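 Biotinylated recombinant human factor D expressed in Sf9 insect cells; direct binding read by bio-layer interferometry. Kd taken from the mean of two independent experiments, with standard deviations.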
On the technique in general: Biolayer interferometry detects binding as a change in optical thickness at a sensor tip.

The target of experiment [3] is T1, Complement factor D. Description: Binding affinity to recombinant human C-terminal 6His-tagged/biotinylated complement factor D (26 to 253 residues) expressed in Sf9 insect cells assessed as association constant measured after 300 to 900 secs by biolayer interferometry method.
Experiment [4] concerns the target T1, Complement factor D. Kind of experiment: Binding affinity to recombinant human C-terminal 6His-tagged/biotinylated complement factor D (26 to 253 residues) expressed in Sf9 insect cells assessed as dissociation constant measured after 300 to 1800 secs by biolayer interferometry method.
Experiment [5] deals with T1, Complement factor D. Description: Inhibition of recombinant human C-terminal 6His-tagged complement factor D (26 to 253 residues) expressed in Sf9 insect cells preincubated for 1 hr followed by addition of Z-Lys-thiobenzyl ester as substrate measured over 50 mins at 1 min interval. The essentials:
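Enzyme was recombinant human factor D expressed in Sf9 insect cells. Substrate Z-Lys-thiobenzyl ester, read by absorbance. OD was converted to product concentration with an extinction coefficient of 13260 M-1cm-1 and a 0.29 cm path correction.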

The target of experiment [6] is T1, Complement factor D. Kind of experiment: Binding affinity to complement factor D (unknown origin).

Molecules are shown by their SMILES. pIC50, pKd: −log10 of the molar value.

T1 sequence (P00746 whole entry): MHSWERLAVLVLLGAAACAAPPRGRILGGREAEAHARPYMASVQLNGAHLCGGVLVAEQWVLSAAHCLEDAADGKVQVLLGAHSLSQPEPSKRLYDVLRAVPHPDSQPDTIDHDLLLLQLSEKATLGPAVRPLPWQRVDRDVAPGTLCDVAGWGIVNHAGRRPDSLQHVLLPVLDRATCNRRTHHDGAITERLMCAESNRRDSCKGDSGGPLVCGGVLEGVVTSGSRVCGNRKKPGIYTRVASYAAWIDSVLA

For the compound `NC(=O)c1nn(CC(=O)N2CCS[C@H]2C(=O)Nc2cccc(Br)n2)c2ncccc12`, the pIC50 – broadly, −log10 of the IC50, conventionally taken in molar units – in experiment [1] was 7.56; in experiment [5], 7.72. Moreover, in experiment [2], the pKd (commonly −log10 of the Kd, conventionally taken in molar units) is 7.72. Moreover, the K was 173000 M⁻¹ s⁻¹ in experiment [3] and 0.00327 s⁻¹ in experiment [4].

Compound `NC(=O)c1nn(CC(=O)N2[C@@H]3C[C@@H]3C[C@H]2C(=O)Nc2cccc(Br)n2)c2ncccc12` gave a pIC50 in experiment [1] of 7.50. In experiment [2], the negative-log Kd (pKd) was 7.77. The K in experiment [3] is 212000 M⁻¹ s⁻¹; in experiment [4], 0.00361 s⁻¹.

As for `O=C(Nc1cccc(Br)n1)[C@@H]1SCCN1C(=O)Cn1ncc2ccccc21`, the K in experiment [3] was 132000 M⁻¹ s⁻¹; in experiment [4], 0.292 s⁻¹.

`O=C(Nc1cccc(Br)n1)[C@@H]1C[C@H]2C[C@H]2N1C(=O)Cn1ncc2ccccc21`: the values for the K in experiment [3] and in experiment [4] were 15800 M⁻¹ s⁻¹ and 0.189 s⁻¹, respectively.

Consider `O=c1[nH]c2ccccc2c(=O)o1`, for which, in experiment [6], the negative logarithm of the IC50 (pIC50) is 5.54.

`N=C(N)c1cc2ccc(OC(=O)c3cccs3)cc2s1` had a pIC50 in experiment [6] of 7.01.
